# Measurements gathered from unrelated publications.
# Target: Ribosomal protein S6 kinase beta-1 (RPS6KB1, Homo sapiens, UniProt P23443)
SMILES,observed,action,technique,tested at,quantity,result
N#CC1(c2ccccn2)CCN(Cc2cc(C(=O)O)c(=O)n3ccccc23)CC1,cell-free assay,,competition with immobilised ligand,1 µM,remaining binding,96%
Cn1cc(-c2cccc(N3CCc4c(sc5c4CC(C)(C)C5)C3=O)c2CO)cc(Nc2ccncn2)c1=O,enzyme activity,inhibitor,,1 µM,inhibition,5%
COc1cc(Nc2ncc(F)c(Nc3ccc4c(n3)NC(=O)C(C)(C)O4)n2)cc(OC)c1OC,binding,,,10 µM,inhibition,81%
CC(C)(C)c1cc(C=C(C#N)C#N)cc(Br)c1O,enzyme activity,inhibitor,,0.5 µM,remaining activity,91.3%
Cc1nn(C)cc1-c1nc2c(N3CCN(Cc4ccc(Cl)cc4)CC3)c(Cl)cnc2[nH]1,binding,,competition with immobilised ligand,1 µM,remaining binding,92%
Cn1cc(-c2cc(F)cc(N3CCn4c(cc5c4CCCC5)C3=O)c2CO)cc(Nc2ccc(N3CCN(C4COC4)CC3)cn2)c1=O,enzyme activity,inhibitor,,0.1 µM,inhibition,10%
Cn1cncc1[C@@](O)(COc1ccc(C#N)cc1-c1ccc(OC(F)(F)F)cc1)c1ccc(C#N)cc1,cell-free assay,,competition with immobilised ligand,1 µM,remaining binding,94%
C#Cc1n[nH]c2c(-c3cn([C@@H](C)c4ccccc4)c(=O)[nH]c3=O)cc(F)cc12,enzyme activity,inhibitor,,0.1 µM,inhibition,18.6%
COc1ncccc1-c1cnn2ccc(N3CCN(C(=O)OC(C)C)CC3)nc12,binding,,competition with immobilised ligand,1 µM,remaining binding,100%
O=c1[nH]c2ccccc2n1C1CCN(Cc2ccc(-c3[nH]c4cc5ncnc5cc4nc3-c3ccccc3)cc2)CC1,cell-free assay,,,0.5 µM,remaining signal,101%
Nc1ncc(-c2nc(N3CCOCC3)nc(N3CCOCC3)n2)c(C(F)F)n1,binding,,competition with immobilised ligand,10 µM,remaining binding,76%
C#Cc1n[nH]c2c(-c3cn([C@@H](C)c4ccccn4)c(=O)[nH]c3=O)cc(F)cc12,enzyme activity,inhibitor,,0.1 µM,inhibition,10.2%
